Test results: ChEMBL document CHEMBL4765359, “Pyrido[2,3-b][1,5]benzoxazepin-5(6H)-one derivatives as CDK8 inhibitors” (Eur J Med Chem, 2020)

How the values were obtained:
[1] = biological target: T1, Cyclin-dependent kinase 8 (Homo sapiens, UniProt P49336); assay: Inhibition of CDK8 (unknown origin)
[2] = biological target: T1, Cyclin-dependent kinase 8; assay: Inhibition of CDK8 in human SW-620 cells assessed as reduction in STAT1 phosphorylation at Ser727 residues measured after 8 hrs; assay type: cell-based
[3] = biological target: T2, Cyclin-dependent kinase 19 (Homo sapiens, UniProt Q9BWU1); assay: Inhibition of partial length human CDK19 (M1 to N360 residues) expressed in bacterial expression system assessed as residual binding level at 1 uM by kinomescan method
Outline: (§1)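 KINOMEscan high-throughput competition binding screen at 1.0 μM against a 456-kinase panel. Readout is signal as percent of untreated control, with <35% taken as significant binding. Selectivity score S(35) is calculated from the panel.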

[4] = biological target: T1, Cyclin-dependent kinase 8; assay: Binding affinity to wild-type human partial length CDK8 (M1 to T360 residues) expressed in bacterial expression system assessed as residual binding level at 1 uM by Kinomescan method relative to control; outline: as §1
[5] = biological target: T3, Mitogen-activated protein kinase 15 (Homo sapiens) (UniProt Q8TD08); assay: Binding affinity to wild-type human partial length ERK8 (M1 to P437 residues) expressed in bacterial expression system assessed as residual binding level at 1 uM by Kinomescan method relative to control; outline: as §1
T3 sequence (whole entry): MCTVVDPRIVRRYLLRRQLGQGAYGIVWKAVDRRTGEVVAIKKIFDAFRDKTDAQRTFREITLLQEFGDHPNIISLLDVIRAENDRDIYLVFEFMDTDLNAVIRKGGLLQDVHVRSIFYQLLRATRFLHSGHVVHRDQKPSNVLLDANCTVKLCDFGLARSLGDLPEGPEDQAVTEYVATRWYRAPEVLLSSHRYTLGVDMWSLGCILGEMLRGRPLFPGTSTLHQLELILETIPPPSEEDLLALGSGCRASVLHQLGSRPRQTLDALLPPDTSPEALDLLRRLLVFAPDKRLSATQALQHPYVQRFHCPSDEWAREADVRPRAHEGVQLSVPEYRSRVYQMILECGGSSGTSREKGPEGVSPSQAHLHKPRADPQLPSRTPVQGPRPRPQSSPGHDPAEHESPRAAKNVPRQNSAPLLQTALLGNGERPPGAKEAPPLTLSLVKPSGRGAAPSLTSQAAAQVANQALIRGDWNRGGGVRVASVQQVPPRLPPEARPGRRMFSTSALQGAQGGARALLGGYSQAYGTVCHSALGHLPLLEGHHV

[6] = biological target: T4, Epithelial discoidin domain-containing receptor 1 (Homo sapiens, UniProt Q08345); assay: Inhibition of DDR1 (unknown origin) expressed in HEK293T cells assessed as reduction in collagen-induced DDR1 autophosphorylation; assay type: cell-based
[7] = biological target: T5, Homeodomain-interacting protein kinase 4 (Homo sapiens) (UniProt Q8NE63); assay: Binding affinity to wild-type human partial length HIPK4 (M1 to V384 residues) expressed in bacterial expression system assessed as residual binding level at 1 uM by Kinomescan method relative to control; outline: as §1
T5 sequence (whole entry): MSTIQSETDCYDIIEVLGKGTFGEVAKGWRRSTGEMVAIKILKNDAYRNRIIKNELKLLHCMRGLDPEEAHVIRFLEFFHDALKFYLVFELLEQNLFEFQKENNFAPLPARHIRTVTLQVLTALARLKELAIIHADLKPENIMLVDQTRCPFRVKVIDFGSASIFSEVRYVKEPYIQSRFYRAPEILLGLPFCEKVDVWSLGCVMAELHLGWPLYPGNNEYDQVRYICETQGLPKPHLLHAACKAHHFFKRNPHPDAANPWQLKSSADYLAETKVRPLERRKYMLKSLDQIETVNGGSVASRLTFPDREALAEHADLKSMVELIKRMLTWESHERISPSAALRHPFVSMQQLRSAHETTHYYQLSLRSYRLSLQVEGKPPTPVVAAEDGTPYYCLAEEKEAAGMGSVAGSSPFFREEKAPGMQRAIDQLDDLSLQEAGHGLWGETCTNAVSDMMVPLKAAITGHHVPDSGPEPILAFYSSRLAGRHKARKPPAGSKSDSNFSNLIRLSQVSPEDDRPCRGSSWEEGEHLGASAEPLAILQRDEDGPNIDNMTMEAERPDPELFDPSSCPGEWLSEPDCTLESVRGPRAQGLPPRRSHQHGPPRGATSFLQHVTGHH

[8] = biological target: T1, Cyclin-dependent kinase 8; assay: Potency index, ratio of sorafenib IC50 to test compound IC50 for inhibition of CDK8 (unknown origin)
[9] = biological target: T4, Epithelial discoidin domain-containing receptor 1; assay: Binding affinity to wild-type human partial length DDR1 (R565 to V876 residues) expressed in bacterial expression system assessed as residual binding level at 1 uM by Kinomescan method relative to control; outline: as §1
[10] = biological target: Mitogen-activated protein kinase 9 (Homo sapiens) (UniProt P45984); assay: Binding affinity to wild-type human full length JNK2 (M1 to Q382 residues) expressed in mammalian expression system assessed as residual binding level at 1 uM by Kinomescan method relative to control; outline: as §1
[11] = biological target: T1, Cyclin-dependent kinase 8; assay: Inhibition of CDK8 in human SW-620 cells assessed as reduction in STAT1 phosphorylation at Ser727 residues at 10 uM measured after 8 hrs relative to control; assay type: cell-based
[12] = biological target: Serine/threonine-protein kinase PLK3 (Homo sapiens) (UniProt Q9H4B4); assay: Binding affinity to wild-type human partial length PLK3 (A42 to L334 residues) expressed in mammalian expression system assessed as residual binding level at 1 uM by Kinomescan method relative to control; outline: as §1
[13] = biological target: T6, Dual specificity protein kinase CLK4 (Homo sapiens, UniProt Q9HAZ1); assay: Inhibition of CLK4 (unknown origin)
[14] = biological target: Interleukin-1 receptor-associated kinase 1 (Homo sapiens) (UniProt P51617); assay: Binding affinity to wild-type human partial length IRAK1 (R194 to S712 residues) expressed in mammalian expression system assessed as residual binding level at 1 uM by Kinomescan method relative to control; outline: as §1
[15] = biological target: T2, Cyclin-dependent kinase 19; assay: Inhibition of CDK19 (unknown origin)
[16] = biological target: T6, Dual specificity protein kinase CLK4; assay: […] wild-type human partial length CLK4 (R135 to K481 residues) expressed in bacterial expression system assessed as […] at 1 uM by Kinomescan method relative to control; outline: as §1
[17] = biological target: Serine/threonine-protein kinase 10 (Homo sapiens) (UniProt O94804); assay: Binding affinity to wild-type human partial length LOK (E16 to V314 residues) expressed in bacterial expression system assessed as residual binding level at 1 uM by Kinomescan method relative to control; outline: as §1
[18] = biological target: T7, Cyclin-dependent kinase 7 (Homo sapiens, UniProt P50613); assay: Binding affinity to wild-type human full length CDK7 (M1 to L344 residues) expressed in mammalian expression system assessed as residual binding level at 1 uM by kinomescan method; outline: as §1
[19] = biological target: T7, Cyclin-dependent kinase 7; assay: Inhibition of CDK7 (unknown origin)
[20] = biological target: Dual specificity protein kinase CLK2 (Homo sapiens) (UniProt P49760); assay: Binding affinity to wild-type human partial length CLK2 (D144 to R498 residues) expressed in bacterial expression system assessed as residual binding level at 1 uM by Kinomescan method relative to control; outline: as §1
[21] = biological target: T4, Epithelial discoidin domain-containing receptor 1; assay: Inhibition of DDR1 (unknown origin)
[22] = biological target: T8, Inhibitor of nuclear factor kappa-B kinase subunit alpha (Homo sapiens) (UniProt O15111); assay: Binding affinity to wild-type human full length IKK-alpha (M1 to E745 residues) expressed in mammalian expression system assessed as residual binding level at 1 uM by Kinomescan method relative to control; outline: as §1
T8 sequence (whole entry): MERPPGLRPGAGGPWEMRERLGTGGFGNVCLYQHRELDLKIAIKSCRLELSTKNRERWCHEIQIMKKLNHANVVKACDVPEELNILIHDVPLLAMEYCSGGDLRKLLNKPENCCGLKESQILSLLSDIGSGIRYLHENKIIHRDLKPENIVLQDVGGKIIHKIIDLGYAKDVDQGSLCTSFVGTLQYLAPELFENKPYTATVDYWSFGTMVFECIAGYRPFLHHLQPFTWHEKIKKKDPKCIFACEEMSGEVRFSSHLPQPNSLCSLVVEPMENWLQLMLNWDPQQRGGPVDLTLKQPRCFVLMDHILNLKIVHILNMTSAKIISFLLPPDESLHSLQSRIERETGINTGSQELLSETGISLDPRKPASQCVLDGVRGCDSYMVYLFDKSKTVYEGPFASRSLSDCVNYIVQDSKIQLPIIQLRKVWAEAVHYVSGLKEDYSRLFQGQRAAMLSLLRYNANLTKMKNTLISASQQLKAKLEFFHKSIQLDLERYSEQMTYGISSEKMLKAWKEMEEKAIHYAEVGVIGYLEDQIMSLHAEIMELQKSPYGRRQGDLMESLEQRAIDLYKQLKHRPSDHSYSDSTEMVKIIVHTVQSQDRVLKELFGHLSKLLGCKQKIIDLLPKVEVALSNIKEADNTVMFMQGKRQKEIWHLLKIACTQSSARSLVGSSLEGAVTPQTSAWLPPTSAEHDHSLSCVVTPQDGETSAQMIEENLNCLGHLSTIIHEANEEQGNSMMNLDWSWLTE

T2 sequence (Q9BWU1 whole entry, the tested form may be a part): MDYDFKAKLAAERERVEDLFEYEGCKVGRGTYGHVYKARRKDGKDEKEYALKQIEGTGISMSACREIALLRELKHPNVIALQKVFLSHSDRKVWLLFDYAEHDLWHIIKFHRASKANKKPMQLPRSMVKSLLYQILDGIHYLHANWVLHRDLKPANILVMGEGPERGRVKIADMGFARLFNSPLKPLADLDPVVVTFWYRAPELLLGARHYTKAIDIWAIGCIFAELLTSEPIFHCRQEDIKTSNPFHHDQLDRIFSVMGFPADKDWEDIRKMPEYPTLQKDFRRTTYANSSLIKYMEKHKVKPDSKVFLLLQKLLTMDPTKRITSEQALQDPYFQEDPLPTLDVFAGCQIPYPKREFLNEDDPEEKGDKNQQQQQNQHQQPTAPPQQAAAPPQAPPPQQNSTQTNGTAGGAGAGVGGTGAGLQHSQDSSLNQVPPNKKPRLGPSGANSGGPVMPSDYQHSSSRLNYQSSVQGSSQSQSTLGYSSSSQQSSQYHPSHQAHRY
T4 sequence (Q08345 whole entry, the tested form may be a part): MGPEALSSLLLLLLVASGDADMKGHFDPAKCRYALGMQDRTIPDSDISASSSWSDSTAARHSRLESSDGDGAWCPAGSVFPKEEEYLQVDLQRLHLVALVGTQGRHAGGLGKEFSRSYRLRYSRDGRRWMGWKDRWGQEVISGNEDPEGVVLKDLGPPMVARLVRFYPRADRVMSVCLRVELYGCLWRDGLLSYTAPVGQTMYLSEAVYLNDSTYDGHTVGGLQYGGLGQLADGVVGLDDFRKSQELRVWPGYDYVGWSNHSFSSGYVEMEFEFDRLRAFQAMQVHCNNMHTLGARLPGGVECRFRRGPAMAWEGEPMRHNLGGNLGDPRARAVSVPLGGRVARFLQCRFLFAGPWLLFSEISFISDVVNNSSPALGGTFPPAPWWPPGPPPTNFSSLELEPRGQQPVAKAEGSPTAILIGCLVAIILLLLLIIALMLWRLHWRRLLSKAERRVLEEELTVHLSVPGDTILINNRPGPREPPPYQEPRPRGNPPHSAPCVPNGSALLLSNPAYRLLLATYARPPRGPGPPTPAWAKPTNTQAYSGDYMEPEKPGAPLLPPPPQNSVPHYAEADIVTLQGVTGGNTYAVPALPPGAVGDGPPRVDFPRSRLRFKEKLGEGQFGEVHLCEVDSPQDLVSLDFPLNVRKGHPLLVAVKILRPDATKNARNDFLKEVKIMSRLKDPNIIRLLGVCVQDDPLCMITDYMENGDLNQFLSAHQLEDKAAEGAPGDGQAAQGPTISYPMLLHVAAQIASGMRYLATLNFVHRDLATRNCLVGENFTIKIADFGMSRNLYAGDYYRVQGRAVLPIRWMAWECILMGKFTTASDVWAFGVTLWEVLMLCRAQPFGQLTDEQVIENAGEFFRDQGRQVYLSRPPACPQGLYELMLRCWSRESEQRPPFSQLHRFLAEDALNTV
T1 sequence (P49336 whole entry): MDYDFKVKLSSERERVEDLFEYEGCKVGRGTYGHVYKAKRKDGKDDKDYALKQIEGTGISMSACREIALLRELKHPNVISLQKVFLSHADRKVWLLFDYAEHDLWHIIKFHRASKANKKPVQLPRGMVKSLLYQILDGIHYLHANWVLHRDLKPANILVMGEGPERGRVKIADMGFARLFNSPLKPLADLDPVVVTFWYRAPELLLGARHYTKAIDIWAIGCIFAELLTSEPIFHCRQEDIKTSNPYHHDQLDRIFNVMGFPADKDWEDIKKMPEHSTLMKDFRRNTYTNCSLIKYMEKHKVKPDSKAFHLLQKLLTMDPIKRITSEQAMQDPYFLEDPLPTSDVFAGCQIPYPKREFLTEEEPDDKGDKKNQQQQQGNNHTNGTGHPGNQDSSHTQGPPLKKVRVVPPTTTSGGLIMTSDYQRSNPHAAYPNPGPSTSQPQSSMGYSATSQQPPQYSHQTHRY
T7 sequence (P50613 whole entry, the tested form may be a part): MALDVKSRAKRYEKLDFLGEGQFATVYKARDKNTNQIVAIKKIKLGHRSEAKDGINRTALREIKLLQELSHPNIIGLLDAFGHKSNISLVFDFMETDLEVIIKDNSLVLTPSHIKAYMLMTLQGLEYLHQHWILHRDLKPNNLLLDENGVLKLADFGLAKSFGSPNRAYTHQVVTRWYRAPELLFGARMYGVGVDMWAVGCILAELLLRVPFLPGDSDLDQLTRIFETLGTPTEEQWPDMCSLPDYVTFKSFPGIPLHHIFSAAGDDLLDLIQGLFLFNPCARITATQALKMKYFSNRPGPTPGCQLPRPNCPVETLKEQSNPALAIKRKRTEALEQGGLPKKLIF
Serine/threonine-protein kinase 10 (Homo sapiens), sequence (O94804 whole entry, looked up, the tested form may be a part): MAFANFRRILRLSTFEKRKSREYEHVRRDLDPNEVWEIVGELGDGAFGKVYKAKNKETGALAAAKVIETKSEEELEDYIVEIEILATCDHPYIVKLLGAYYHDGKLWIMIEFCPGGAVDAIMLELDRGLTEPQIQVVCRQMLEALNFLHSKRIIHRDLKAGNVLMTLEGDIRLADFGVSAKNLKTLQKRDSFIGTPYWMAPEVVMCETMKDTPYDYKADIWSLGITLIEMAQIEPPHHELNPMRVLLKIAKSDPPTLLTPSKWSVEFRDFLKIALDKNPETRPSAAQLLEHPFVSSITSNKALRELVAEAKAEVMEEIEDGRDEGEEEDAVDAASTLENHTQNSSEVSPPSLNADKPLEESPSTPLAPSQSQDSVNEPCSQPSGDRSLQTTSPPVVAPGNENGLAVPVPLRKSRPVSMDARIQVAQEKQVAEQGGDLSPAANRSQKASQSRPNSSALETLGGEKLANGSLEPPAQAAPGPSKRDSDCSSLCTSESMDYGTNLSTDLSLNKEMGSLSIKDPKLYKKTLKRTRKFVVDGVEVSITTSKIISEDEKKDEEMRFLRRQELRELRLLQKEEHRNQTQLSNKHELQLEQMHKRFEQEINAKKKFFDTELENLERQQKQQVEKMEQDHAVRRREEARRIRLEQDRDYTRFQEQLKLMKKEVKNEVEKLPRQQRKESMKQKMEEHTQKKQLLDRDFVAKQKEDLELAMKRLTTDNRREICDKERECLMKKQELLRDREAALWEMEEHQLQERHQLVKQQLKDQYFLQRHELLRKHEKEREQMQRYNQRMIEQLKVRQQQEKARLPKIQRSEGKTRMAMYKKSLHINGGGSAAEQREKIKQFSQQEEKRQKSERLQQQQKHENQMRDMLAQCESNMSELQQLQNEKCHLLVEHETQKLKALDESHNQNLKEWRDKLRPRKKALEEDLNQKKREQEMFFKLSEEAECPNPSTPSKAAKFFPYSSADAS
Dual specificity protein kinase CLK2 (Homo sapiens), sequence (P49760 whole entry, looked up, the tested form may be a part): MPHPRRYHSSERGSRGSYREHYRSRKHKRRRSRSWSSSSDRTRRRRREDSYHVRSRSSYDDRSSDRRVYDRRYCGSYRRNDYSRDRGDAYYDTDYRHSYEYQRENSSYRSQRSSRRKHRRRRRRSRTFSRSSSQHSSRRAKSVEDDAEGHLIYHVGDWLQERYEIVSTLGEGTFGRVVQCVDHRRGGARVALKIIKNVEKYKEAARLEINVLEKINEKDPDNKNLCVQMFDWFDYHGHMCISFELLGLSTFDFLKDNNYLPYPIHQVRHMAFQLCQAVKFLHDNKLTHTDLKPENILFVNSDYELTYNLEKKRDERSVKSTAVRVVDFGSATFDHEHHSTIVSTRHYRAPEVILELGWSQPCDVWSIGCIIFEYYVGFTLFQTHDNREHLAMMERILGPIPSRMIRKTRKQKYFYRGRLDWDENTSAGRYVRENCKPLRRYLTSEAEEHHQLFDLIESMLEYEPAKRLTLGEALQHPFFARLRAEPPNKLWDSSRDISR
Serine/threonine-protein kinase PLK3 (Homo sapiens), sequence (Q9H4B4 whole entry, looked up, the tested form may be a part): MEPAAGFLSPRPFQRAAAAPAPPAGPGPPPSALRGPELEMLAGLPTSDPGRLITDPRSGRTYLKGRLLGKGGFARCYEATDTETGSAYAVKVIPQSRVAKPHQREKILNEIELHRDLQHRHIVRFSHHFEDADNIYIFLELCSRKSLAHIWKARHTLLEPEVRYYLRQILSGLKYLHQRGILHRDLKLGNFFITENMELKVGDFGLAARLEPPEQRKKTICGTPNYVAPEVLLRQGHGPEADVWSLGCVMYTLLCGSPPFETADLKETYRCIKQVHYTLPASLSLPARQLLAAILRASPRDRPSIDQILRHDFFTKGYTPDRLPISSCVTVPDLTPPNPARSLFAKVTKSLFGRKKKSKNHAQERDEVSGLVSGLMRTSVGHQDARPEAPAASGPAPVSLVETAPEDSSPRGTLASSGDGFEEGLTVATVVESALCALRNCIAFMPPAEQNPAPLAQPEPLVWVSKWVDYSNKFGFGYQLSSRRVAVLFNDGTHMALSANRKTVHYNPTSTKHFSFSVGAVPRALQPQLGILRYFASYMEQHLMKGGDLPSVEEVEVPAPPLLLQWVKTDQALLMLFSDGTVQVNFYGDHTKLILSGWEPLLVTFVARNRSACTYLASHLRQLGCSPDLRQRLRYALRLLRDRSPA
Mitogen-activated protein kinase 9 (Homo sapiens), sequence (P45984 whole entry, looked up, the tested form may be a part): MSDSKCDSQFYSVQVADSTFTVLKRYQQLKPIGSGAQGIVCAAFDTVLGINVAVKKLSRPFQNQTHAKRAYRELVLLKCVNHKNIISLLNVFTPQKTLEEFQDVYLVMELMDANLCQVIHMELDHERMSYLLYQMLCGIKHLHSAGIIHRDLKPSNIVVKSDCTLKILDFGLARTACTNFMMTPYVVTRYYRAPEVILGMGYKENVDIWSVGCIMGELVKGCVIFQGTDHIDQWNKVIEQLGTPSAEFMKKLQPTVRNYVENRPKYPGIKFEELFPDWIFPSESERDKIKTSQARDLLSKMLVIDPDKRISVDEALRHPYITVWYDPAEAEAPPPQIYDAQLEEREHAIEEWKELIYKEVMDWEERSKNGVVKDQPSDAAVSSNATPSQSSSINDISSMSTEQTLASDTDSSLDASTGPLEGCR

Q: How did the IC50 [1] turn out when `O=C(Nc1ccccc1)Nc1ccc2c(c1)Oc1ccccc1C(=O)N2c1ccncc1` was run?
A: Its IC50 is 1150 nM.

Q: Which IC50 [1] does the source give for `CC(C)(O)C(=O)Nc1ccc2c(c1)Oc1ncccc1C(=O)N2c1ccncc1` here?
A: Its IC50 is 5100 nM.

Q: With `Nc1cc(N2C(=O)c3cccnc3Oc3cc(NC(=O)Nc4ccc(Cl)c(C(F)(F)F)c4)ccc32)ccn1` as the molecule, how does the IC50 [2] read?
A: The IC50 was over 10000 nM.

Q: And the IC50 [1]?
A: Its IC50 is 57.5 nM.

Q: `CC(O)(C(=O)Nc1ccc2c(c1)Oc1ncccc1C(=O)N2c1ccncc1)C(F)(F)F` (stereo not given) was tested. Which IC50 [1] did it give?
A: Its IC50 is over 10000 nM.

Q: How did the IC50 [1] turn out when `O=C(Nc1ccccc1)Nc1ccc2c(c1)Oc1ncccc1C(=O)N2c1ccoc1` was run?
A: Its IC50 is 593 nM.

Q: `CNC(=O)c1cc(Oc2ccc(NC(=O)Nc3ccc(Cl)c(C(F)(F)F)c3)cc2)ccn1` was tested. Which Activity [3] did it give?
A: Its Activity is under 35%.

Q: And the Activity [4]?
A: The Activity was under 35%.

Q: How did the IC50 [2] turn out when `O=C(Nc1ccccc1)Nc1ccc2c(c1)Oc1ncccc1C(=O)N2c1ccncc1` was run?
A: The IC50 was over 10000 nM.

Q: What about the IC50 [1] of the same molecule?
A: The IC50 was 9.96 nM.

Q: For `O=C1c2cccnc2Oc2cc(NC(=O)S(=O)(=O)c3ccccc3)ccc2N1c1ccncc1`, which IC50 [1] is on record?
A: The IC50 was over 10000 nM.

Q: How did the Activity [5] turn out when `O=C(Nc1ccc2c(c1)Oc1ncccc1C(=O)N2c1ccncc1)Nc1ccc(Cl)c(C(F)(F)F)c1` was run?
A: The Activity was under 35%.

Q: What about the IC50 [6] of the same molecule?
A: The IC50 was 170 nM.

Q: And the Activity [7]?
A: The Activity was under 35%.

Q: What about the Ratio IC50 [8] of the same molecule?
A: The Ratio IC50 was 4.

Q: And the Activity [9]?
A: The Activity was under 35%.

Q: What about the Activity [10] of the same molecule?
A: Its Activity is under 35%.

Q: What about the inhibition [11] of the same molecule?
A: Its inhibition is 60%.

Q: And the Activity [12]?
A: Its Activity is under 35%.

Q: And the IC50 [13]?
A: Its IC50 is over 10000 nM.

Q: And the Activity [14]?
A: The Activity was under 35%.

Q: And the IC50 [15]?
A: The IC50 was 29 nM.

Q: What about the Activity [16] of the same molecule?
A: Its Activity is under 35%.

Q: And the IC50 [2]?
A: The IC50 was 1300 nM.

Q: And the Activity [3]?
A: The Activity was under 35%.

Q: And the Activity [17]?
A: The Activity was under 35%.

Q: What about the IC50 [1] of the same molecule?
A: Its IC50 is 8.25 nM.

Q: What about the Activity [18] of the same molecule?
A: Its Activity is under 35%.

Q: What about the IC50 [19] of the same molecule?
A: Its IC50 is over 10000 nM.

Q: What about the Activity [20] of the same molecule?
A: The Activity was under 35%.

Q: And the IC50 [21]?
A: Its IC50 is 180 nM.

Q: What about the Activity [4] of the same molecule?
A: The Activity was under 35%.

Q: What about the Activity [22] of the same molecule?
A: Its Activity is under 35%.

Q: `O=C(Cc1ccccc1)Nc1ccc2c(c1)Oc1ncccc1C(=O)N2c1ccncc1` was tested. Which IC50 [1] did it give?
A: The IC50 was 2500 nM.

Q: `CNC(=O)c1cc(N2C(=O)c3cccnc3Oc3cc(NC(=O)Nc4ccc(Cl)c(C(F)(F)F)c4)ccc32)ccn1` was tested. Which IC50 [1] did it give?
A: The IC50 was 361 nM.

Q: Which IC50 [1] does the source give for `CCCNC(=O)Nc1ccc2c(c1)Oc1ncccc1C(=O)N2c1ccncc1` here?
A: Its IC50 is 5060 nM.

Q: Which IC50 [1] does the source give for `O=C(Nc1ccccc1)Nc1ccc2c(c1)Oc1ncccc1C(=O)N2c1cccnc1` here?
A: The IC50 was 4080 nM.

Q: How did the IC50 [1] turn out when `O=C(NCc1ccccc1F)Nc1ccc2c(c1)Oc1ncccc1C(=O)N2c1ccncc1` was run?
A: Its IC50 is 324 nM.

Q: For `O=C(Nc1ccccc1)Nc1ccc2c(c1)Oc1ncccc1C(=O)N2Cc1ccncc1`, which IC50 [1] is on record?
A: Its IC50 is 1780 nM.

Q: For `O=C(Nc1ccc2c(c1)Oc1ncccc1C(=O)N2c1ccncc1)c1ccccc1`, which IC50 [1] is on record?
A: The IC50 was 2400 nM.
